Reference: ChEMBL document CHEMBL1155175, “Salicylidene acylhydrazides that affect type III protein secretion in Salmonella enterica serovar typhimurium” (Antimicrob Agents Chemother, 2007)
The source made the active and inactive calls. The calls are words filed in the database; no cut-off is given here.

Tests used:
Salmonella typhimurium [1] = assay: Inhibition of Salmonella enterica serovar Typhimurium TT16729 invasion in MDCK cells at 20 uM by gentamycin protection assay; type: functional, organism-based; conditions: Salmonella enterica subsp. enterica serovar Typhimurium
Procedure, shortened: (§1)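 Bacteria grown in LB (overnight, then 1:10 subculture 3 h, 37°C, closed tubes) with compound at 20 µM or DMSO, then seeded on MDCK cells in HEPES-DMEM, MOI 10:1. Gentamicin 50 µg/ml for 45 min; cells lysed at 2 h with 0.5% deoxycholate; invasion = CFU at 2 h / CFU seeded, as percentage of input.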

Salmonella typhimurium [2] = assay: Antibacterial activity against Salmonella enterica serovar Typhimurium TT16729 at 20 uM to 40 uM; type: functional, organism-based; conditions: Salmonella enterica subsp. enterica serovar Typhimurium
MDCK = assay: Cytotoxicity against MDCK cells at 20 uM to 40 uM; type: cell-based, Canis lupus familiaris; conditions: dog
Salmonella typhimurium [3] = assay: Antibacterial activity against Salmonella enterica serovar Typhimurium TT16729 assessed as inhibition of SPI1 protein secretion T3SS-mediated invasion in MDCK cells at 20 uM; type: functional, organism-based; conditions: Salmonella enterica subsp. enterica serovar Typhimurium; procedure, shortened: as §1
Salmonella typhimurium [4] = assay: Antibacterial activity against Salmonella enterica serovar Typhimurium TT16729 motility assessed as reduction of swimming zone on soft agar plates at 40 uM; type: functional, Salmonella enterica subsp. enterica serovar Typhimurium
Procedure, shortened: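 Swimming motility on soft agar (tryptone 10 g/liter, NaCl 5 g/liter, 0.3% agar) prepared 1 day ahead, compound at 40 µM final; 20 µl overnight culture inoculated into agar; zone diameter read after 8 h at 37°C.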

Salmonella typhimurium [5] = assay: Antibacterial activity against Salmonella enterica serovar Typhimurium TT16729 in mouse RAW264.7 cells assessed as increase in nitric oxide level at 40 uM after 16 hrs; type: functional, organism-based; conditions: Salmonella enterica subsp. enterica serovar Typhimurium
Procedure, shortened: (§2)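 Opsonized bacteria infect RAW264.7 macrophages (MOI 10:1, gentamicin protection); compound or DMSO present in media from 1 h postinfection. Nitrite accumulated in culture medium at 16 h postinfection measured with Griess reagent (OD525), converted to µM against sodium nitrite standards.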

Salmonella typhimurium [6] = assay: Antibacterial activity against Salmonella enterica serovar Typhimurium TT16729 expressing SPI1 effector protein assessed as increase in beta-lactamase activity in cytosolic fraction at 20 uM by immunoblotting; type: functional, organism-based; conditions: Salmonella enterica subsp. enterica serovar Typhimurium
Procedure, shortened: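 TT16729 carrying pAUN-1 (SipB–β-lactamase fusion) grown to invasiveness in kanamycin LB, then 2 h in DMEM with kanamycin, L-glutamine and HEPES; compound 20 µM in all steps, DMSO control. Cells lysed (freeze-thaw, lysozyme 1 mg/ml 1 h 4°C, sonication), 5,000 x g clearing, then 50,000 x g 1 h. Cytosolic fraction assayed by nitrocefin (50 µg/ml, PBS) cleavage at A486, per min per OD600 or µg protein.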

Salmonella typhimurium [7] = assay: Antibacterial activity against Salmonella enterica serovar Typhimurium TT16729 expressing SPI1 effector protein assessed as localization of SipB-beta-lactamase fusion protein in osmotic shock sample at 20 uM by immunoblotting; type: functional, organism-based; conditions: Salmonella enterica subsp. enterica serovar Typhimurium
Salmonella typhimurium [8] = assay: Antibacterial activity against Salmonella enterica serovar Typhimurium TT16729 assessed as decrease in transcription of lacZ-hilA at 40 uM; type: functional, organism-based; conditions: Salmonella enterica subsp. enterica serovar Typhimurium
Salmonella typhimurium [9] = assay: Antibacterial activity against Salmonella enterica serovar Typhimurium TT16729 assessed as decrease in transcription of lacZ-prgH at 40 uM; type: functional, organism-based; conditions: Salmonella enterica subsp. enterica serovar Typhimurium
Salmonella typhimurium [10] = assay: Antibacterial activity against Salmonella enterica serovar Typhimurium TT16729 assessed as decrease in transcription of lacZ-sipC at 40 uM; type: functional, organism-based; conditions: Salmonella enterica subsp. enterica serovar Typhimurium
Salmonella typhimurium [11] = assay: Antibacterial activity against Salmonella enterica serovar Typhimurium TT16729 assessed as decrease in spvA-lacZ expression at 40 uM; type: functional, organism-based; conditions: Salmonella enterica subsp. enterica serovar Typhimurium
Salmonella typhimurium [12] = assay: Antibacterial activity against Salmonella enterica serovar Typhimurium TT16729 in mouse RAW264.7 cells assessed as reduction of intracellular bacterial replication at 40 uM after 16 hrs; type: functional, organism-based; conditions: Salmonella enterica subsp. enterica serovar Typhimurium
Procedure, shortened: (§3)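 RAW264.7 cells in RPMI/10% FBS infected at MOI 10:1 with LB-agar-grown, mouse-serum-opsonized bacteria; gentamicin 50 µg/ml for 45 min, then 10 µg/ml. Compound added to killing and maintenance media from 1 h postinfection onward. Hypotonic lysis at 2 and 16 h; growth yield = CFU 16 h / CFU 2 h.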

Salmonella typhimurium [13] = assay: Antibacterial activity against Salmonella enterica serovar Typhimurium 14028 in mouse RAW264.7 cells assessed as reduction of intracellular bacterial replication at 40 uM after 16 hrs; type: functional, organism-based; conditions: Salmonella enterica subsp. enterica serovar Typhimurium; procedure, shortened: as §3
Salmonella typhimurium [14] = assay: Antibacterial activity against Salmonella enterica serovar Typhimurium 14028 in mouse RAW264.7 cells assessed as increase in nitric oxide level at 40 uM after 16 hrs; type: functional, organism-based; conditions: Salmonella enterica subsp. enterica serovar Typhimurium; procedure, shortened: as §2
RAW264.7 = assay: Effect on nitric oxide production in mouse RAW264.7 cells; type: functional, cell-based
Salmonella typhimurium [15] = assay: Antibacterial activity against Salmonella enterica serovar Typhimurium 14028 assessed as reduction in sseJ-HA fusion protein secretion in hexadecane extracted fraction at 20 and 40 uM by immunoblotting; type: functional, organism-based; conditions: Salmonella enterica subsp. enterica serovar Typhimurium
Procedure, shortened: (§4)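 Strain 14028 grown overnight in low-pH minimal medium MM5.8 (SPI2-inducing) with compound or DMSO control; whole cells, hexadecane-extractable fraction and cell-free supernatant separated, volumes normalized by OD600, supernatant proteins TCA-precipitated; SseJ-HA detected by immunoblot on 12% SDS-PAGE with anti-HA monoclonal antibody (1:1,000) and chemiluminescence.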

Salmonella typhimurium [16] = assay: Antibacterial activity against Salmonella enterica serovar Typhimurium 14028 assessed as increase in sseJ-HA fusion protein secretion in bacterial cell containing fraction at 20 and 40 uM by immunoblotting; type: functional, organism-based; conditions: Salmonella enterica subsp. enterica serovar Typhimurium; procedure, shortened: as §4
Salmonella typhimurium [17] = assay: Antibacterial activity against Salmonella enterica serovar Typhimurium 14028 assessed as inhibition of sseJ-HA fusion protein secretion by immunoblotting; conditions: Salmonella enterica subsp. enterica serovar Typhimurium
Salmonella typhimurium [18] = assay: Antibacterial activity against Salmonella enterica serovar Typhimurium TT16729 assessed as reduction in expression of bacterial cell bound flagellin at 40 uM by SDS-PAGE; type: functional, organism-based; conditions: Salmonella enterica subsp. enterica serovar Typhimurium
Procedure, shortened: (§5)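 Bacteria grown 16–18 h in LB with compound (40 or 80 µM) or DMSO; flagellin released by 150 mM NaCl/10 mM HCl for 5 min at room temperature, bacteria removed by centrifugation, supernatant proteins TCA-precipitated and run on 9% SDS-PAGE; loading normalized by OD600.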

Salmonella typhimurium [19] = assay: Antibacterial activity against Salmonella enterica serovar Typhimurium TT16729 assessed as reduction in expression of bacterial cell bound flagellin at 80 uM by SDS-PAGE; type: functional, organism-based; conditions: Salmonella enterica subsp. enterica serovar Typhimurium; procedure, shortened: as §5
Salmonella typhimurium [20] = assay: Antibacterial activity against Salmonella enterica serovar Typhimurium TT16729 infected mouse RAW264.7 cells assessed as increase in nitric oxide level at 40 uM after 16 hrs in presence of tetracyclin; type: functional, organism-based; conditions: Salmonella enterica subsp. enterica serovar Typhimurium
Procedure, shortened: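 RAW264.7 cells infected with opsonized strain TT16729 (MOI 10:1, gentamicin protection), compound in medium from 1 h postinfection; bacterial protein synthesis blocked with tetracycline at 2 h postinfection. Medium nitrite measured at 16 h by Griess reagent (OD525) against sodium nitrite standards.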

Salmonella typhimurium [21] = assay: Antibacterial activity against Salmonella enterica serovar Typhimurium TT16729 in mouse RAW264.7 cells assessed as increase in intracellular bacterial replication at 40 uM after 16 hrs; type: functional, organism-based; conditions: Salmonella enterica subsp. enterica serovar Typhimurium; procedure, shortened: as §3
Salmonella typhimurium [22] = assay: Antibacterial activity against Salmonella enterica serovar Typhimurium 14028 in mouse RAW264.7 cells assessed as reduction of nitric oxide level at 40 uM after 16 hrs; type: functional, organism-based; conditions: Salmonella enterica subsp. enterica serovar Typhimurium; procedure, shortened: as §2

In the case of `O=C(N/N=C/c1cc(Br)cc(Br)c1O)c1ccc([N+](=O)[O-])cc1`, the Activity (Salmonella typhimurium [1]) is reported as “Active”, the Activity (Salmonella typhimurium [2]) is reported as “inactive” and the Activity (MDCK) is reported as “Non-toxic”. The Activity (Salmonella typhimurium [3]) was “Active” and the Activity (Salmonella typhimurium [4]) was 2.9 cm.

In the case of `O=C(N/N=C/c1ccc(O)c(O)c1O)c1ccccc1`, the Activity (Salmonella typhimurium [1]) is reported as “Active”, the Activity (Salmonella typhimurium [2]) is reported as “inactive” and the Activity (MDCK) is reported as “Non-toxic”. The Activity (Salmonella typhimurium [3]) was “Active” and the Activity (Salmonella typhimurium [4]) was 3.3 cm.

For `O=C(N/N=C/c1cc(Br)cc(Br)c1O)c1cccnc1`, the Activity (Salmonella typhimurium [5]) was “Active”, the Activity (Salmonella typhimurium [1]) was “Active” and the Activity (Salmonella typhimurium [2]) was “inactive”. For the same compound, the Activity (MDCK) was “Non-toxic”, the Activity (Salmonella typhimurium [3]) was “Active” and the Activity (Salmonella typhimurium [6]) was “Active”. The Activity (Salmonella typhimurium [7]) was “inactive”, the Activity (Salmonella typhimurium [8]) was “Active” and the Activity (Salmonella typhimurium [9]) was “Active”. The Activity (Salmonella typhimurium [10]) was “Active”, the Activity (Salmonella typhimurium [11]) was “Active” and the Activity (Salmonella typhimurium [12]) was “Active”. The Activity (Salmonella typhimurium [13]) was “Active”, the Activity (Salmonella typhimurium [14]) was “Active” and the Activity (RAW264.7) was “inactive”. For the same compound, the Activity (Salmonella typhimurium [15]) was “Active”, the Activity (Salmonella typhimurium [16]) was “inactive” and the Activity (Salmonella typhimurium [4]) was 2.7 cm. For the same compound, the Activity (Salmonella typhimurium [17]) was “Active”.

For `NC(=O)C(=O)N/N=C/c1cc(Br)ccc1O`, the Activity (Salmonella typhimurium [1]) was “Active”, the Activity (Salmonella typhimurium [2]) was “inactive” and the Activity (MDCK) was “Non-toxic”. The Activity (Salmonella typhimurium [3]) was “Active”, the Activity (Salmonella typhimurium [4]) was 1.7 cm and the Activity (Salmonella typhimurium [18]) was “Active”. The Activity (Salmonella typhimurium [19]) was “Active”.

In the case of `O=C(N/N=C/c1cc(Cl)cc(Cl)c1O)c1ccccc1`, the Activity (Salmonella typhimurium [1]) is reported as “Active”, the Activity (Salmonella typhimurium [2]) is reported as “inactive” and the Activity (MDCK) is reported as “Non-toxic”. For the same compound, the Activity (Salmonella typhimurium [3]) was “Active” and the Activity (Salmonella typhimurium [4]) was 2.7 cm.

`O=C(N/N=C/c1ccc(O)c(O)c1O)c1ccco1` was tested, and the Activity (Salmonella typhimurium [1]) was “Active”, the Activity (Salmonella typhimurium [2]) was “inactive” and the Activity (MDCK) was “Non-toxic”. The Activity (Salmonella typhimurium [3]) was “Active” and the Activity (Salmonella typhimurium [4]) was 2.9 cm.

`O=C(N/N=C/c1cc(Br)ccc1O)c1cccnc1` was tested, and the Activity (Salmonella typhimurium [1]) was “Active”, the Activity (Salmonella typhimurium [2]) was “inactive” and the Activity (MDCK) was “Non-toxic”. For the same compound, the Activity (Salmonella typhimurium [3]) was “Active”, the Activity (Salmonella typhimurium [4]) was 2.4 cm and the Activity (Salmonella typhimurium [18]) was “Active”.

`CCOc1cccc(/C=N/NC(=O)C(N)=O)c1O` was tested, and the Activity (Salmonella typhimurium [1]) was “Active”, the Activity (Salmonella typhimurium [2]) was “inactive” and the Activity (MDCK) was “Non-toxic”. The Activity (Salmonella typhimurium [3]) was “Active”, the Activity (Salmonella typhimurium [4]) was 2.7 cm and the Activity (Salmonella typhimurium [19]) was “inactive”.

`O=C(N/N=C/c1c(O)ccc2ccccc12)c1ccc(Cl)cc1` was tested, and the Activity (Salmonella typhimurium [1]) was “Active”, the Activity (Salmonella typhimurium [2]) was “inactive” and the Activity (MDCK) was “Non-toxic”. For the same compound, the Activity (Salmonella typhimurium [3]) was “Active”, the Activity (RAW264.7) was “inactive” and the Activity (Salmonella typhimurium [20]) was “Active”. The Activity (Salmonella typhimurium [15]) was “Active”, the Activity (Salmonella typhimurium [16]) was “inactive” and the Activity (Salmonella typhimurium [4]) was 3.1 cm. For the same compound, the Activity (Salmonella typhimurium [21]) was “Active”, the Activity (Salmonella typhimurium [22]) was “Active” and the Activity (Salmonella typhimurium [17]) was “Active”.
